Source: ChEMBL document CHEMBL1932985, “Identification of biaryl sulfone derivatives as antagonists of the histamine H₃ receptor: discovery of (R)-1-(2-(4'-(3-methoxypropylsulfonyl)biphenyl-4-yl)ethyl)-2-methylpyrrolidine (APD916)” (Bioorg Med Chem Lett, 2012)
The source made the active and inactive calls. No cut-off for these calls is given here.

Experiments:
Rattus norvegicus [1] = assay: Inhibition of RAMH-induced dipsogenia in Sprague-Dawley rat at 0.1 mg/kg, po administered 30 mins prior to RAMH challenge measured up to 20 mins; assay type: functional, organism-based; set-up: dose 0.1 mg/kg
Summary of the method: (§1)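 Rats given compound orally 0.5 h (or, for duration of action, at selected times up to 6 h) before RAMH 10 mg/kg SC; water consumed over 20 min measured. Screening doses 1 or 0.3 mg/kg PO, also 0.1 mg/kg; duration study at 0.6 mg/kg PO. MED = minimum dose fully inhibiting drinking; means ± SEM.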

Rattus norvegicus [2] = assay: Inhibition of RAMH-induced dipsogenia in Sprague-Dawley rat at 0.6 mg/kg, po administered 1 hr prior to RAMH challenge measured up to 20 mins; assay type: functional, organism-based; set-up: dose 0.6 mg/kg; summary of the method: as §1
Rattus norvegicus [3] = assay: Inhibition of RAMH-induced dipsogenia in Sprague-Dawley rat at 0.6 mg/kg, po administered 30 mins prior to RAMH challenge measured up to 20 mins; assay type: functional, organism-based; set-up: dose 0.6 mg/kg; summary of the method: as §1
[4] = Tmax in Sprague-Dawley rat at 10 mg/kg, po and iv by LC-MS/MS analysis; assay type: ADME, organism-based; set-up: dose 10 mg/kg, route oral; details: in vivo
Summary of the method: (§2)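 Rats were given the compound both IV and PO in a routine PK study. Tmax came from the PO arm and Vss from the IV arm.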

[5] = target: Voltage-gated inwardly rectifying potassium channel KCNH2 (Homo sapiens, UniProt Q12809); assay: Inhibition of human ERG by patch-clamp assay
Histamine H3 receptor = Histamine H3 receptor (Rattus norvegicus, UniProt Q9QYN8); assay: Displacement of N-[3H]-methylhistamine from histamine H3 receptor in rat cortex membranes; assay type: cell membranes, Membrane
[6] = Ratio of drug level in brain to plasma in Sprague-Dawley rat at 10 mg/kg, po and iv after 0.75 to 3 hrs by LC-MS/MS analysis; assay type: ADME, organism-based; set-up: dose 10 mg/kg, route oral; details: read-out: BPR
Summary of the method: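 Brain (µg/mg) and plasma (µg/mL) levels were measured after oral dosing, with three rats per time point. The b/p ratio was the mean of the nine individual ratios.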

[7] = Cmax in Sprague-Dawley rat plasma at 10 mg/kg, po and iv by LC-MS/MS analysis; assay type: ADME, organism-based; set-up: dose 10 mg/kg, route oral
Summary of the method: (§3)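 Rat PK after IV and PO dosing; plasma Cmax, Tmax, IV half-life and Vss determined; oral bioavailability from AUCpo/AUCiv. Metabolite exposure determined after a 3 mg/kg PO parent dose.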

[8] = Half life in Sprague-Dawley rat at 10 mg/kg, iv by LC-MS/MS analysis; assay type: ADME, organism-based; set-up: dose 10 mg/kg, route intravenous; details: in vivo; summary of the method: as §3
Rattus norvegicus [9] = assay: Volume of distribution at steady state in Sprague-Dawley rat at 10 mg/kg, po and iv by LC-MS/MS analysis; assay type: ADME, organism-based; set-up: dose 10 mg/kg, route oral; details: in vivo; summary of the method: as §2
Rattus norvegicus [10] = assay: Inhibition of RAMH-induced dipsogenia in po dosed Sprague-Dawley rat administered 30 mins prior to RAMH challenge measured up to 20 mins; assay type: functional; details: read-out: MED; summary of the method: as §1
[11] = Oral bioavailability in Sprague-Dawley rat at 10 mg/kg by LC-MS/MS analysis; assay type: ADME, organism-based; details: in vivo; summary of the method: as §3
hERG (KCNH2) = hERG (KCNH2) (Homo sapiens, UniProt Q12809); assay: Inhibition of human ERG at 3 uM by patch-clamp assay
Rattus norvegicus [12] = assay: Inhibition of RAMH-induced dipsogenia in Sprague-Dawley rat at 0.6 mg/kg, po administered 6 hrs prior to RAMH challenge measured up to 20 mins; assay type: functional; summary of the method: as §1
Plasma = assay: Cmax in Sprague-Dawley rat plasma assessed as (R)-3-(4'-(2-(2-methylpyrrolidin-1-yl)ethyl)biphenyl-4-ylsulfonyl)propan-1-ol level at 3 mg/kg, po and iv by LC-MS/MS analysis; assay type: ADME, organism-based; set-up: dose 3 mg/kg, route oral; details: in vivo; summary of the method: as §3
[13] = Ratio of (R)-3-(4'-(2-(2-methylpyrrolidin-1-yl)ethyl)biphenyl-4-ylsulfonyl)propan-1-ol level in brain to plasma in Sprague-Dawley rat at 3 mg/kg, po and iv after 0.75 to 3 hrs by LC-MS/MS analysis; assay type: ADME, organism-based; set-up: dose 3 mg/kg, route oral
Summary of the method: (§4)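 Exposure to the hydroxylated metabolite was measured after the propyl parent was given to rats at 3 mg/kg PO. Brain (µg/mg) and plasma (µg/mL) levels were taken at 3 time points, and the ratio was the mean.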

[14] = Tmax in Sprague-Dawley rat at 3 mg/kg, po and iv by LC-MS/MS analysis; assay type: ADME, organism-based; set-up: dose 3 mg/kg, route oral; details: in vivo; summary of the method: as §2
Rattus norvegicus [15] = assay: Tmax in Sprague-Dawley rat assessed as (R)-3-(4'-(2-(2-methylpyrrolidin-1-yl)ethyl)biphenyl-4-ylsulfonyl)propan-1-ol level at 3 mg/kg, po and iv by LC-MS/MS analysis; assay type: ADME, organism-based; set-up: dose 3 mg/kg, route oral; details: in vivo; summary of the method: as §4
[16] = Oral bioavailability in Sprague-Dawley rat at 3 mg/kg by LC-MS/MS analysis; assay type: ADME, organism-based; details: in vivo; summary of the method: as §3
Rattus norvegicus [17] = assay: Volume of distribution at steady state in Sprague-Dawley rat at 3 mg/kg, po and iv by LC-MS/MS analysis; assay type: ADME, organism-based; set-up: dose 3 mg/kg, route oral; details: in vivo; summary of the method: as §2
[18] = Half life in Sprague-Dawley rat at 3 mg/kg, iv by LC-MS/MS analysis; assay type: ADME, organism-based; set-up: dose 3 mg/kg, route intravenous; details: in vivo; summary of the method: as §3
[19] = Cmax in Sprague-Dawley rat plasma at 3 mg/kg, po and iv by LC-MS/MS analysis; assay type: ADME, organism-based; set-up: dose 3 mg/kg, route oral; summary of the method: as §3
[20] = Solubility of the compound in water; assay type: physicochemical
[21] = target: Histamine H4 receptor (Homo sapiens) (UniProt Q9H3N8); assay: Binding affinity to H4 receptor at 10 uM relative to control
Summary of the method: (§5)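 Broad binding panel of 80 receptors, including histamine H1, H2 and H4, with compound tested at 10 µM; binding expressed as percent of control.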

Rattus norvegicus [22] = assay: Effect on sleep-awake cycle in EEG/EMG Sprague-Dawley rat model assessed as increase in wakefulness at 0.6 mg/kg, po measured for 4 hrs; assay type: functional, organism-based; set-up: dose 0.6 mg/kg
Summary of the method: (§6)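 Rats with chronically implanted cortical electrodes dosed orally (0.6 mg/kg; dose-response also run) during subjective night, about four hours after lights on; wake time recorded over 8 h versus vehicle and assessed over first 1, 2 and 4 h; means ± SEM.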

[23] = target: Histamine H1 receptor (Homo sapiens) (UniProt P35367); assay: Binding affinity to H1 receptor at 10 uM relative to control; summary of the method: as §5
Rattus norvegicus [24] = assay: Effect on sleep-awake cycle in EEG/EMG Sprague-Dawley rat model assessed as increase in wakefulness at 0.6 mg/kg, po measured for 2 hrs; assay type: functional, organism-based; set-up: dose 0.6 mg/kg; summary of the method: as §6
Rattus norvegicus [25] = assay: Effect on sleep-awake cycle in EEG/EMG Sprague-Dawley rat model assessed as increase in wakefulness at 0.3 mg/kg, po measured for 2 hrs; assay type: functional, organism-based; set-up: dose 0.3 mg/kg; summary of the method: as §6
[26] = target: Histamine H2 receptor (Homo sapiens) (UniProt P25021); assay: Binding affinity to H2 receptor at 10 uM relative to control; summary of the method: as §5
Rattus norvegicus [27] = assay: Effect on sleep-awake cycle in EEG/EMG Sprague-Dawley rat model assessed as increase in wakefulness at 0.3 mg/kg, po measured for 1 hr; assay type: functional, organism-based; set-up: dose 0.3 mg/kg; summary of the method: as §6

Chain of Histamine H3 receptor (Q9QYN8 whole entry): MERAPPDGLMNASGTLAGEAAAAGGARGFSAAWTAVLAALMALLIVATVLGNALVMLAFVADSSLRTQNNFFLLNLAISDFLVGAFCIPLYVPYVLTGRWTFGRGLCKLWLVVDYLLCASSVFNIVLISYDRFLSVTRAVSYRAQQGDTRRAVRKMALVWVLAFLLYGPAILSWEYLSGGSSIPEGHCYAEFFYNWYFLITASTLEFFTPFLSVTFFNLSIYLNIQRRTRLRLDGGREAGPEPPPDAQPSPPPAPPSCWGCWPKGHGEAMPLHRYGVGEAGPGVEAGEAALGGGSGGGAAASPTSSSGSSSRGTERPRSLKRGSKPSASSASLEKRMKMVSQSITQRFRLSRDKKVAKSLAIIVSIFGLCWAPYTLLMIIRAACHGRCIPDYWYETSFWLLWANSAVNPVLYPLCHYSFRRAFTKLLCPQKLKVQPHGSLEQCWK
Chain of Voltage-gated inwardly rectifying potassium channel KCNH2 (Q12809 whole entry): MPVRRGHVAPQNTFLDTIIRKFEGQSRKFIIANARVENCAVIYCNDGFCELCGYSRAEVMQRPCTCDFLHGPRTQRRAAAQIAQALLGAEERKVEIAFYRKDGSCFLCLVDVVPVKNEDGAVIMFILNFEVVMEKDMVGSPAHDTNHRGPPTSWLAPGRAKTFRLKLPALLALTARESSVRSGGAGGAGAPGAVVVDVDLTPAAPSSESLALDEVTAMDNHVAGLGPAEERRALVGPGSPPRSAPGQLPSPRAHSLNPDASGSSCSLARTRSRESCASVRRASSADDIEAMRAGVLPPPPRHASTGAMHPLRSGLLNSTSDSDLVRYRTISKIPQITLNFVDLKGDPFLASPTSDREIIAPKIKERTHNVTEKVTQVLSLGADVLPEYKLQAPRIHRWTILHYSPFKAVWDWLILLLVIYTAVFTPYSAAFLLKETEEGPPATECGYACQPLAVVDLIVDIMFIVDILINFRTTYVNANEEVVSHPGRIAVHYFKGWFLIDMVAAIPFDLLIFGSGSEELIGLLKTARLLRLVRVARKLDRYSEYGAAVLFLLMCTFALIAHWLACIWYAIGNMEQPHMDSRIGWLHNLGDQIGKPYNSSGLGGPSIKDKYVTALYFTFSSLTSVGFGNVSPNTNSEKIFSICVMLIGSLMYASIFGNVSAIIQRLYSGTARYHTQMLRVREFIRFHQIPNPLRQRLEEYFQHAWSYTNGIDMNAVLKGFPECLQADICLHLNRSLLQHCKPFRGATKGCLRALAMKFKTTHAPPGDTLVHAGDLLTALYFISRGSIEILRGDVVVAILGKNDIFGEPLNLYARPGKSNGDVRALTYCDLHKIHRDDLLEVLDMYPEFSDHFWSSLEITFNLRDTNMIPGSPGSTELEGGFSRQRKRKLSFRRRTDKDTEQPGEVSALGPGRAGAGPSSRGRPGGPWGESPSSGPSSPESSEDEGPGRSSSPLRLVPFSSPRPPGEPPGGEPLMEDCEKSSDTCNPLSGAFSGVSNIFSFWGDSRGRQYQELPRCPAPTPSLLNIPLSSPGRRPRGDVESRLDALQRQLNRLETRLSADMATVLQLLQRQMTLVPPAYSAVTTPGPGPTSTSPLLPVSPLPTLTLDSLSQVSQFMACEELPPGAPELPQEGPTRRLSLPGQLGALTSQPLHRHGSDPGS
Chain of hERG (KCNH2) (Q12809 whole entry): as above
Chain of Histamine H1 receptor (Homo sapiens) (P35367 whole entry): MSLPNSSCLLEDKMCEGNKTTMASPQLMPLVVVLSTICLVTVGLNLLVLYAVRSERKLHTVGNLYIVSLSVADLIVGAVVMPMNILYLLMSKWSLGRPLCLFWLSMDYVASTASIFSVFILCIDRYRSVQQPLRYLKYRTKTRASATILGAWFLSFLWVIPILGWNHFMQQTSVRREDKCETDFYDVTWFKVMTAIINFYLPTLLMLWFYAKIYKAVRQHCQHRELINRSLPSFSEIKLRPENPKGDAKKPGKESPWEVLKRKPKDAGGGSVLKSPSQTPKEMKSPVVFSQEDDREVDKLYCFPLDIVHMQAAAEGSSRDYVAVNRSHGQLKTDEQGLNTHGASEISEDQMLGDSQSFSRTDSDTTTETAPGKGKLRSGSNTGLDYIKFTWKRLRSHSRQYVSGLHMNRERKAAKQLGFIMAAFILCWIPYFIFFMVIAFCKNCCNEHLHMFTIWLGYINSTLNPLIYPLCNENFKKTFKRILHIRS
Chain of Histamine H4 receptor (Homo sapiens) (Q9H3N8 whole entry): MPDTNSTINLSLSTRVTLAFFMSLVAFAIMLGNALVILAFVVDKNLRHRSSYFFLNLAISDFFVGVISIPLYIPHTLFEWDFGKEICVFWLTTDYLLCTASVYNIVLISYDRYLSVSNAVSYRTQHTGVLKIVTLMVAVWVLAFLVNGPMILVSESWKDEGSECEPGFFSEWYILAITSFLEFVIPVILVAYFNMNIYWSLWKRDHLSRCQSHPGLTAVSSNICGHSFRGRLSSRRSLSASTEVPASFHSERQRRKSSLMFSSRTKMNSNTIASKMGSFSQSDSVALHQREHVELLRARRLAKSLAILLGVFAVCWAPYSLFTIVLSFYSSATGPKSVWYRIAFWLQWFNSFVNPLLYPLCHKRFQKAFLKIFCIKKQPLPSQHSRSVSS
Chain of Histamine H2 receptor (Homo sapiens) (P25021 whole entry): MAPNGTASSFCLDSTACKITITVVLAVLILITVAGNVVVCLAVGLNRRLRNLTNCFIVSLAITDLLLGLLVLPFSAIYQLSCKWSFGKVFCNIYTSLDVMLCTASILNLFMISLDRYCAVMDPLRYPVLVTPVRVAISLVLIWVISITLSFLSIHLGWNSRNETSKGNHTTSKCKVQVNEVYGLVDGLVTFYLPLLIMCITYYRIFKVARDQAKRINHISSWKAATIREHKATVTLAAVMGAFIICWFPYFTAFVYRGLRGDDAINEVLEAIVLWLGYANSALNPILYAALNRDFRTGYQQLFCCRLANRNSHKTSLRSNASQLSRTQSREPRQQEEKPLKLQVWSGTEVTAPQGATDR

In the case of `COCCS(=O)(=O)c1ccc(-c2ccc(CCN3CCC[C@H]3C)cc2)cc1` [listing 1 of 2 here], the inhibition (Rattus norvegicus [1]) is reported as “inactive”, the inhibition (Rattus norvegicus [2]) is reported as “Active” and the inhibition (Rattus norvegicus [3]) is reported as “Active”.

For `COCCS(=O)(=O)c1ccc(-c2ccc(CCN3CCC[C@H]3C)cc2)cc1` [listing 2 of 2 here], the Tmax [4] was 18 min, the IC50 [5] was 7400 nM and the Ki (Histamine H3 receptor) was 1.4 nM. The Kp [6] was 1.73, the Cmax [7] was 184 ng/mL and the half-life [8] was 42 min. For the same compound, the Vdss (Rattus norvegicus [9]) was 7.6 L/kg, the minimal effective dose (Rattus norvegicus [10]) was 0.3 mg/kg and the bioavailability [11] was 68.5%. For the same compound, the inhibition at 3 µM (hERG (KCNH2)) was 29% and the inhibition in vivo at 0.6 mg/kg (Rattus norvegicus [12]) was < 20%.

`CCCS(=O)(=O)c1ccc(-c2ccc(CCN3CCC[C@H]3C)cc2)cc1` showed a Cmax (Plasma) of 449 ng/mL, a BPR [13] of 0.7 and a Ki (Histamine H3 receptor) of 0.6 nM. For the same compound, the Tmax [14] was 6 min, the Tmax (Rattus norvegicus [15]) was 180 min and the minimal effective dose (Rattus norvegicus [10]) was 0.3 mg/kg. For the same compound, the bioavailability [16] was < 0.1%, the Vdss (Rattus norvegicus [17]) was 5.9 L/kg and the half-life [18] was 18 min. For the same compound, the Cmax [19] was 6 ng/mL.

For `COCCS(=O)(=O)c1ccc(-c2ccc(CCN3CCC[C@H]3C)cc2)cc1.Cl`, the solubility [20] was > 30 mg/mL.

With `C[C@@H]1CCCN1CCc1ccc(-c2ccc(S(=O)(=O)CC3CCCCO3)cc2)cc1` (some centres undefined) the Ki (Histamine H3 receptor) was 0.2 nM.

In the case of `C[C@@H]1CCCN1CCc1ccc(-c2ccc(S(=O)(=O)Cc3ccccc3)cc2)cc1`, the Ki (Histamine H3 receptor) is reported as 0.6 nM and the inhibition at 3 µM (hERG (KCNH2)) is reported as 95%.

For `COCCCS(=O)(=O)c1ccc(-c2ccc(CCN3CCC[C@H]3C)cc2)cc1.O=C(O)CC(O)(CC(=O)O)C(=O)O`, the solubility [20] was > 150 mg/mL.

`C[C@@H]1CCCN1CCc1ccc(-c2ccc(S(=O)(=O)CC3CCOCC3)cc2)cc1` showed a Ki (Histamine H3 receptor) of 0.17 nM and a minimal effective dose (Rattus norvegicus [10]) of 0.3 mg/kg.

For `C[C@@H]1CCCN1CCc1ccc(-c2ccc(S(=O)(=O)CCCO)cc2)cc1`, the IC50 [5] was > 30000 nM, the Ki (Histamine H3 receptor) was 0.8 nM and the minimal effective dose (Rattus norvegicus [10]) was 1 mg/kg.

In the case of `COCCCS(=O)(=O)c1ccc(-c2ccc(CCN3CCC[C@H]3C)cc2)cc1`, the inhibition (Rattus norvegicus [1]) is reported as “inactive”, the inhibition [21] is reported as < 50% and the Activity (Rattus norvegicus [22]) is reported as “inactive”. The inhibition (Rattus norvegicus [2]) was “Active”, the inhibition [23] was < 50% and the Activity (Rattus norvegicus [24]) was “Active”. For the same compound, the inhibition (Rattus norvegicus [3]) was “Active”, the Activity (Rattus norvegicus [25]) was “inactive” and the inhibition [26] was < 50%. For the same compound, the Activity (Rattus norvegicus [27]) was “Active”.
